# Rows were chosen to be rich in hits. Some 2.1% of all compounds tested hit in one or more screens of this group.
# CRFBP-R2 block: antagonists of CRF-BP/CRF-R2 complex, primary screen, cell-based, HEK293, calcium dye fluorescence, uHTS. AID 588475, 2011. actives 0.59% (n = 350,000). CRF-induced calcium fluorescence. inhibition, % at 11.8 µM;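 active means inhibition of the ligand-induced calcium signal above about 50% at the single tested concentration, limit read from the data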
# IMP-1 inh: IMP-1 metallo-beta-lactamase inhibitors, primary screen, biochemical, epi-absorbance readout, Pseudomonas aeruginosa enzyme; purified IMP-1, nitrocefin hydrolysis, epi-absorbance fluorescence; inhibition, % at 5.6 µM; metallo-beta-lactamase IMP-1 (Pseudomonas aeruginosa); actives 0.45% (n = 290,000); AID 1556, 2009;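 active means inhibition above the mean plus 3 SD of all compounds in the same screening run, cut at about 4.5% in these data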
#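 Assay system: purified IMP-1; Quantity: IMP-1 0.2 nM before substrate addition; Medium: HEPES buffer pH 7.1 with ZnSO4 and Brij 35; Incubation: 15 min enzyme–compound preincubation, then 25 min nitrocefin reaction, 25 °C; Signal: fluorescence quenching readout, ex 480/em 530 nm; Controls: DMSO with and without IMP-1; Repeats: singlicate testing.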
# zfTRPN1 agonist: zebrafish TRPN1 channel agonists, primary screen, cell-based, HEK293, calcium fluorescence; HEK293 zebrafish TRPN1-YFP, Fluo-8 calcium fluorescence; 100% = response to 87 µM carbachol; AID 1424, 2008; activation, % at 3 µM; transient receptor potential cation channel N1 (TRPN1/NompC), Danio rerio; actives 0.18% (n = 220,000);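 active means activation above its plate's cutoff, the mean activation of test wells on that plate plus 3 SD, cut at about 19% in these data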
#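 Assay system: Zebrafish TRPN1-YFP in HEK293 cells | Incubation: Dye loading 1 h at 37 °C, then 30 min room temperature | Measured by: Kinetic Fluo-8 fluorescence, ex 470-495, em 515-575 nm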
# CRFR2-BP ag: agonists of CRF-BP/CRF-R2 complex, primary screen, cell-based, HEK293, calcium dye fluorescence, uHTS. CRF-binding protein / CRF receptor 2 complex (human). actives 0.46% (n = 350,000). calcium dye fluorescence (FLIPR); percent of saturating CRF peptide response. AID 588473, 2011. activation, % at 13.2 µM;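 active means activation of at least 50%, plus an integration ratio under a set limit after plate pattern correction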
# TRPML3 agonist: human TRPML3 channel agonists, primary screen, cell-based, HEK293 TRPML3-YFP, Fluo-8 calcium fluorescence, 3 µM; activation, % at 3 µM; AID 1448, 2008; 100% = the carbachol control signal; actives 0.29% (n = 220,000);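 active means activation above its plate's cutoff, the mean activation of the plate's test wells plus 3 SD, cut at about 12% in these data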
# Target sequence (Q8TDD5 whole entry, looked up): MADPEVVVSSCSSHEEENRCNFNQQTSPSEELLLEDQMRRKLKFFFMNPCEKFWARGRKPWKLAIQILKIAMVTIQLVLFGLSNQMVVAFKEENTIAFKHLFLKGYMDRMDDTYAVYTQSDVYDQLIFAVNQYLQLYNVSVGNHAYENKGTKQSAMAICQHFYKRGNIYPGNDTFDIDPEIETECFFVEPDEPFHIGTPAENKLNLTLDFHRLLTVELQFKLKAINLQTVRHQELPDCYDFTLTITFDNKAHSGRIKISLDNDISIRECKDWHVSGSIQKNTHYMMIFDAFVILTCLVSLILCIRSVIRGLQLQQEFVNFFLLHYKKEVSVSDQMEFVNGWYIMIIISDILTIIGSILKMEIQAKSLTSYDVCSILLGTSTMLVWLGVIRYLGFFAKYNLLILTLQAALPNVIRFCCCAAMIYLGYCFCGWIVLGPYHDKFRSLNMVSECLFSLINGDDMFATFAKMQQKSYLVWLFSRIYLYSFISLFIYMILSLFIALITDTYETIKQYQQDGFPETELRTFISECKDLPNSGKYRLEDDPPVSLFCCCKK
#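 system = HEK293 cells stably carrying human TRPML3-YFP | doses = one concentration, 3 µM nominal, 0.3% DMSO | timing = dye loading 1 h 37 °C then 30 min ambient, 125 s read | detection = Fluo-8 calcium dye fluorescence, ex 470-495, em 515-575 nm | benchmarks = high control carbachol 87 µM, low control DMSO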
# VIM-2 inhibitor: VIM-2 metallo-beta-lactamase inhibitors, primary screen, biochemical, epi-absorbance readout, Pseudomonas aeruginosa enzyme | purified VIM-2, nitrocefin hydrolysis, epi-absorbance fluorescence | inhibition, % at 5.6 µM | actives 0.89% (n = 290,000);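 active means inhibition above the mean of all tested compounds plus 3 SD, cutoff set per screening run, cut at about 7.5% in these data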;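 further: red hydrolysis product quenches plate fluorescence so inhibitors raise well fluorescence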
# Hits are given with their value; – = inactive; · = not tested or not shown.
SMILES,CRFBP-R2 block,IMP-1 inh,zfTRPN1 agonist,CRFR2-BP ag,TRPML3 agonist,VIM-2 inhibitor
CCOc1ccc(NC(=O)/C=C/c2ccccc2)c([N+](=O)[O-])c1,–,4.8,–,–,–,–
O=C(O)C(c1ccccc1)N1C(=O)/C(=C\c2ccc(-c3ccc(Br)cc3)o2)SC1=S (centres undefined),–,–,·,85,·,–
O=C(NC1CCCCCCC1)c1ccco1,–,–,–,–,–,–
Cc1cc(C)n2c(nc3ccccc32)c1C(=O)NN,–,–,–,–,–,–
Cc1ccc(-c2n[nH]c(=O)c3ccccc23)cc1S(=O)(=O)NCCO,–,–,–,–,–,–
COC(=O)c1ccccc1NC1=C/C(=N\S(=O)(=O)c2cccs2)c2ccccc2C1=O,–,5.0,–,–,–,–
O=C(O)C1=C(C(=O)N2CCN(C(=O)c3ccco3)CC2)CCCC1,–,12.3,–,–,–,–
C=CCn1c(SCC2CCCCO2)nc2sc(CC)cc2c1=O (centres undefined),–,–,–,–,–,–
C=CCn1c(=N)c(C(=O)NCCCOC)cc2c(=O)n3cc(C)ccc3nc21,–,–,–,–,–,11
O=C(O)c1cccc(CN2C(=O)c3ccccc3C2=O)c1,–,–,·,–,·,–
Cc1[nH]c2ccccc2c1SCc1nnc(SCc2ccc(Cl)cc2)n1C,–,–,–,–,–,–
COc1ccc2c(n1)Sc1nc3ccccc3nc1N2,–,–,57,228,29,–
Cc1csc(=O)n1CCC(=O)OCC(=O)Nc1cc([N+](=O)[O-])ccc1Cl,–,·,·,–,·,·
COc1ccc(CN(C2CCCCC2C)S(=O)(=O)c2ccc(S(=O)(=O)N(C)C)cc2)cc1OC (centres undefined),–,–,39,148,145,–
COc1cccc(S(=O)(=O)N(C)C[C@H]2Oc3cc(Br)ccc3S(=O)(=O)N([C@@H](C)CO)C[C@H]2C)c1,–,·,·,–,·,·
COc1ccc(OC)c(NC(=O)C(=O)NNC(=O)C23CC4CC(CC(C4)C2)C3)c1,–,–,43,55,27,–
COc1ccc(Oc2ccc(C(F)(F)F)cc2NC(=O)c2ccc(OC)cc2)cc1,52,–,–,–,–,–
CNC(=S)Nc1ccc(Cc2ccncc2)cc1,–,–,–,–,–,–
CN(CC(=O)Nc1ccccc1Sc1ccccc1)C1CCCCC1,–,–,–,–,–,–
C=CCn1c(SCC(=O)Nc2cccc(OC)c2)nnc1-c1cccnc1,–,–,–,–,–,–
O=C(NCc1cc(C(F)(F)F)ccc1Cl)c1cccc2c1C(=O)c1ccc(N3CCCCC3)cc1S2(=O)=O,–,·,·,53,·,·
N#CCC(=O)Nc1ccc(C(=O)OCC(=O)NNC(=O)c2ccc(Cl)cc2)cc1,–,·,·,–,·,·
CNC(=O)CSc1nnnn1-c1ccc2c(c1)OCCO2,–,–,–,–,–,–
Nc1nc(F)nc2c1ncn2[C@@H]1O[C@H](CO)[C@@H](O)[C@@H]1O,50,–,–,–,–,–
COC(=O)c1ccc(NS(=O)(=O)c2ccccc2)o1,–,4.9,–,–,–,–
SMILES,CRFBP-R2 block,IMP-1 inh,zfTRPN1 agonist,CRFR2-BP ag,TRPML3 agonist,VIM-2 inhibitor
O=c1c2cc(Br)ccc2nc(-c2ccc([N+](=O)[O-])cc2)n1O,–,–,–,101,–,–
Cc1ccc(C2c3c(C)nn(-c4ccc([N+](=O)[O-])cc4)c3N=C3C(=O)Nc4ccccc4N32)cc1 (centres undefined),·,–,25.9,·,32.9,–
C[C@H](CO)N1C[C@H](C)[C@@H](CN(C)C)Oc2c(NS(=O)(=O)c3cccs3)cccc2C1=O,–,·,·,–,·,·
CCN(CC)c1ccc(/C=C2\SC(=O)N(C(C)C)C2=O)o1,–,–,40,–,–,–
COc1ccc(CNC(=O)Nc2cccs2)cc1OC,62.3,–,–,–,–,–
COc1cc([N+](=O)[O-])ccc1N/C=C/C(=O)c1cccs1,–,–,–,84,–,–
CC(C)[N+]1=C2C=CC=CC=C2SC12C([N+](=O)[O-])=CC(=[N+]([O-])[O-])C=C2[N+](=O)[O-] (centres undefined),–,–,–,–,–,–
O=P(O)(O)c1ccccc1OCCOCCOc1ccccc1P(=O)(O)O,–,–,–,–,–,23
Cc1ccc(C)c(NC(=S)N2CCC(NC(=O)c3ccc(F)cc3)CC2)c1,–,–,·,–,·,–
CCN1CCN(CCCNC(=O)c2ccc3c(c2)NC(=O)/C(=C\c2cccc(C)c2)S3)CC1,–,–,·,–,·,–
O=C(N/N=C/c1cc(Br)cc(Br)c1O)c1ccncc1,–,–,–,167,–,–
CCOC(=O)C(Cc1ccccc1)NC(=O)CCc1nnc2ccc(N3CCCCC3)nn12 (centres undefined),–,–,·,–,·,–
CC(C)NC(=S)NC(=O)c1ccc(Cl)cc1Cl,–,–,–,–,–,–
Cc1ccc(S(=O)(=O)N2CCCCC2)cc1NC(=O)CSc1ncn[nH]1,–,–,–,–,–,–
COC(=O)c1ccc2c(c1)C(C)(C)C(/C=C/c1ccccc1O)=[N+]2C,–,–,–,53,–,–
O=C1Nc2ccc(Br)cc2C1(O)c1ccc(F)cc1 (centres undefined),–,–,·,–,·,–
NC(=O)c1ccc2nc(-c3ccccc3)c(-c3ccccc3)nc2c1,52,–,·,–,·,–
Cc1occc1-c1nnc(SCC(=O)NC2CC2)n1C(C)C,–,–,·,–,·,–
Cc1ccc(N(C)S(=O)(=O)c2cccc(C(=O)OCC(=O)c3c(N)n(C)c(=O)n(C)c3=O)c2)cc1,–,·,·,–,·,·
N#C/C(=C\c1ccc(N2CCOCC2)o1)C(=O)NCC1CCCO1 (centres undefined),–,–,–,–,–,–
CCOc1ccccc1N(CC(=O)N1CCCC1)S(C)(=O)=O,–,–,·,–,·,–
COCCn1c(C)cc(C(=O)CSc2ccc(NC(C)=O)cc2)c1C,–,–,–,62,–,–
COc1ccc(-c2oc3cc(OC)c(O)c(OC)c3c(=O)c2OC)cc1O,–,–,–,–,–,12
COc1ccc(-c2oc3cc(O)c(OC)c(O)c3c(=O)c2OC)cc1,–,·,·,–,·,·
COc1cccc(NC(=O)COC(=O)CCC2CCCC2)c1,–,·,·,–,·,·
O=C(NNC(=S)NC(=O)c1ccccc1)c1ccc([N+](=O)[O-])cc1,–,–,·,–,·,–
C=CCNC(=O)c1c[nH]c2ccc(S(=O)(=O)N(C)c3ccc(OCC)cc3)cc2c1=O,–,–,·,–,·,–
COc1ccc(C2CC(c3cccs3)=NN2c2ccc(C=O)cc2)cc1 (centres undefined),–,–,29,109,17,–
N=c1c(C(=O)NC2CCCCC2)cc2c(=O)n3ccccc3nc2n1Cc1cccnc1,–,–,·,–,·,8.2
COc1ccc(OC)c(NC(=O)c2ccccc2NS(=O)(=O)c2cccc3cccnc23)c1,74,–,–,–,–,–

# Compound activity: PubChem, several laboratories
